Data on 5 molecules can be found in ChEMBL document CHEMBL1157570, “Development of potent and selective inhibitors of ecto-5'-nucleotidase based on an anthraquinone scaffold” (J Med Chem, 2010).

Each structure is given as a SMILES string. Active and inactive are the calls of the source. The calls are words filed in the database; no cut-off is given here.

Test [1] addresses T1, 5'-nucleotidase (Rattus norvegicus, UniProt P21588).
T1 sequence (P21588 whole entry): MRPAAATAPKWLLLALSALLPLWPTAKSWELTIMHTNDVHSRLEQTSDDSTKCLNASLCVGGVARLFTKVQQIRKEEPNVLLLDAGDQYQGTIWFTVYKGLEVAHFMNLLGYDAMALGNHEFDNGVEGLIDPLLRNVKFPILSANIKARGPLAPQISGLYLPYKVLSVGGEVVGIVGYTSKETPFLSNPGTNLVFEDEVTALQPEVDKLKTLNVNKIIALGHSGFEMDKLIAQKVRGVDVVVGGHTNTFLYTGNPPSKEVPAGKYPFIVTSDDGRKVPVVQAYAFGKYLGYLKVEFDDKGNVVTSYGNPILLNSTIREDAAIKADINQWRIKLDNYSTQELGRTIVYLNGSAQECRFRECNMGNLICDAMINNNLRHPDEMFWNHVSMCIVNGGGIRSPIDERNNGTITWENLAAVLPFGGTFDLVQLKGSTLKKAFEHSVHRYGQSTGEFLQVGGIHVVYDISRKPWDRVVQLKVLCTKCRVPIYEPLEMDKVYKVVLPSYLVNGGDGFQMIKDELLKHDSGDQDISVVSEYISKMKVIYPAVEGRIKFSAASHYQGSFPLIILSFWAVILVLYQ
The test can be described thus: Inhibition of rat ecto-5'-nucleotidase expressed in Sf9 cells by capillary electrophoresis method. Put shortly: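 Rat eN, GST-fused, made in Sf9 cells and purified on GSH-agarose. 500 μM AMP in Hepes pH 7.4 with Mg2+/Ca2+, 37 °C for 15 min. Adenosine measured by capillary electrophoresis at 260 nm. Inhibitor at 6-8 concentrations spanning about 3 log units. […] Three experiments, each in duplicate.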

For test [2], the target named is T2, 5'-nucleotidase (Rattus norvegicus) (UniProt P21588).
T2 sequence (whole entry): T1 sequence (P21588 whole entry)
The test can be described thus: Inhibition of rat ecto-5'-nucleotidase expressed in Sf9 cells by competitive Michaelis-Menten plot. An outline of the steps: (§1)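 Purified recombinant rat eN from Sf9 cells. Reaction rates measured across a range of AMP concentrations, with inhibitor absent or at 0.2, 1 or 5 μM. Adenosine formed was quantified by capillary electrophoresis at 260 nm. Km and Vmax were compared on Michaelis-Menten and Lineweaver-Burk plots to assign the inhibition mode.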

Test [3] concerns the target T2, 5'-nucleotidase (Rattus norvegicus). The test can be described thus: Inhibition of rat ecto-5'-nucleotidase expressed in Sf9 cells by competitive Lineweaver-Burke plot. An outline of the steps:
as §1

Test [4] deals with T3, Ectonucleoside triphosphate diphosphohydrolase 1 (Rattus norvegicus, UniProt P97687).
T3 sequence (P97687 whole entry): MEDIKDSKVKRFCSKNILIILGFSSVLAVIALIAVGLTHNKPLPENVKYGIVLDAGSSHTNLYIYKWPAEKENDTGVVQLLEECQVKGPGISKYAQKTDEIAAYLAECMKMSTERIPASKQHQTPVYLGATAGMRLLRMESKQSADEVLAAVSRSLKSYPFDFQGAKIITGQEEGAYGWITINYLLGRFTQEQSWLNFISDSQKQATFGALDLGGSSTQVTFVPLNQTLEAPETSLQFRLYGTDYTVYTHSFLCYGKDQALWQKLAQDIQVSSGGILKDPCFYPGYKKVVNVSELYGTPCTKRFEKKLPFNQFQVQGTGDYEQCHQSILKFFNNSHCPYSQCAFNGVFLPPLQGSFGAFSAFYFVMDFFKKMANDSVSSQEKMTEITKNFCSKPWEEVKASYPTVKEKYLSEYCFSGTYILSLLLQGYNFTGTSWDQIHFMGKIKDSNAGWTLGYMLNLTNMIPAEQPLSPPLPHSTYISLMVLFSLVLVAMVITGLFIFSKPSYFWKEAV
The test can be described thus: Inhibition of rat NTPdase1 by capillary electrophoresis method.

For test [5], the target named is T4, Ectonucleoside triphosphate diphosphohydrolase 2 (Rattus norvegicus, UniProt O35795).
T4 sequence (O35795 whole entry): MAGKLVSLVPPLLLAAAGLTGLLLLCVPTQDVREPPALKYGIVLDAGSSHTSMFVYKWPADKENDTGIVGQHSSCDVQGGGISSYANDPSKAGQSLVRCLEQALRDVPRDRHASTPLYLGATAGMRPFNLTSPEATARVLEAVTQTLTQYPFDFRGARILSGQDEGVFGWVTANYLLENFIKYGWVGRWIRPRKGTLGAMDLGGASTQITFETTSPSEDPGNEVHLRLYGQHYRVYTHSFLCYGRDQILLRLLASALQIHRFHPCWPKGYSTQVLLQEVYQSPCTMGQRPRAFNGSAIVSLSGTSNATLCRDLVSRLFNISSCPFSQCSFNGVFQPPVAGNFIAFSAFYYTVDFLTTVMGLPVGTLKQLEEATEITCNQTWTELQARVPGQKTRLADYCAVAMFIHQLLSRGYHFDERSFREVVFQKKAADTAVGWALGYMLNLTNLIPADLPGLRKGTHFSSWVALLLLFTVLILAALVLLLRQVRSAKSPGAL
The test can be described thus: Inhibition of rat NTPdase2 by capillary electrophoresis method.

Test [6] concerns the target T5, Nucleoside triphosphate diphosphohydrolase 3 (Rattus norvegicus, UniProt A6I415).
T5 sequence (A6I415 whole entry): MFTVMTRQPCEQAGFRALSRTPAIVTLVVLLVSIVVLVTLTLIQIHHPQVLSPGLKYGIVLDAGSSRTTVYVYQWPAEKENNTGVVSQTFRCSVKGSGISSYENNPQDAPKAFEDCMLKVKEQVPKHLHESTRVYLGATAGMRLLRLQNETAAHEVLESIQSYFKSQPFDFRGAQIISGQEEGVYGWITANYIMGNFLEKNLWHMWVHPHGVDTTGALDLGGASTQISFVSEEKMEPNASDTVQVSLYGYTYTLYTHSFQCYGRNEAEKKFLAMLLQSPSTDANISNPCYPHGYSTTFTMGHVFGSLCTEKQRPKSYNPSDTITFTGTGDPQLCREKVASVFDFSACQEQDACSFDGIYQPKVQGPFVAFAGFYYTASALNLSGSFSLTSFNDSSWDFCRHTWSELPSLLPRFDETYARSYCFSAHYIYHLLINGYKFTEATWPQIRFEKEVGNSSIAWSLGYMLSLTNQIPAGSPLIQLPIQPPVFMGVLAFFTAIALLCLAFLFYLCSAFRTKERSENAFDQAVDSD
The test can be described thus: Inhibition of rat NTPdase3 by capillary electrophoresis method.

For test [7], the target named is P2Y purinoceptor 6 (Rattus norvegicus, UniProt Q63371). The test can be described thus: Antagonist activity at rat P2Y6 receptor expressed in astrocytoma cells assessed as inhibition of intracellular calcium mobilization. Type of test: functional, cell-based. Put shortly: (§2)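 Astrocytoma cells stably expressing the receptor, loaded with Fura-2 AM. Cells preincubated with test agent for at least 20 min, then challenged with 1 μM UTP (P2Y2), 3 μM UTP (P2Y4) or 3 μM UDP (P2Y6). Ca2+ fluorescence read at ex 320/em 520 nm. Full curves (7-8 concentrations over 3 log units) run when inhibition exceeded 40% at 10 μM. Three experiments, each in triplicate.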
P2Y purinoceptor 6, sequence (Q63371 whole entry): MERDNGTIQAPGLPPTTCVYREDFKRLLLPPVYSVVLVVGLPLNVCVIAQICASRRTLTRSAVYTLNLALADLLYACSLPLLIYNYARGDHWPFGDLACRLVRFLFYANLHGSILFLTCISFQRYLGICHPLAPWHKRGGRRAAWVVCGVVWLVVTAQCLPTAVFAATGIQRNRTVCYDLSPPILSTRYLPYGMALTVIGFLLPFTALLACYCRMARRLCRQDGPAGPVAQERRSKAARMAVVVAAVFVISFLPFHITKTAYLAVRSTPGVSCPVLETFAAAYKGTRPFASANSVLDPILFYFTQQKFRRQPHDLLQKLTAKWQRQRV
Background: Calcium flux is commonly read through the fluorescence of an indicator in the cells.

In test [8] the target is T6, Ectonucleoside triphosphate diphosphohydrolase 1 (Homo sapiens, UniProt P49961).
T6 sequence (P49961 whole entry): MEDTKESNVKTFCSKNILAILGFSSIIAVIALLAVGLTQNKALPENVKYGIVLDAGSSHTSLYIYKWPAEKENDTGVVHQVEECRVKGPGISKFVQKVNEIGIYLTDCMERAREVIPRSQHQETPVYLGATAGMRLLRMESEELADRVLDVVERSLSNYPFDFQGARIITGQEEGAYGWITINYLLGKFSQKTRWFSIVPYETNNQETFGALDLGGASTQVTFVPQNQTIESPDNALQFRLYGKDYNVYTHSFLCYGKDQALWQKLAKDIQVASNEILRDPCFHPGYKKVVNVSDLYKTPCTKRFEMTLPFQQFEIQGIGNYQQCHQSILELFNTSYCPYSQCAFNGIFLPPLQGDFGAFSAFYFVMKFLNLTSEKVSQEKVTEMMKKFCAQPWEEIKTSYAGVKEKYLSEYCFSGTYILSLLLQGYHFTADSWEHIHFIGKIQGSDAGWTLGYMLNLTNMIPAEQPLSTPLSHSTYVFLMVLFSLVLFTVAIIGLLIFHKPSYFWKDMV
The test can be described thus: Inhibition of human NTPdase1 by capillary electrophoresis method. Put shortly:
(§3)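 Membrane preparations containing human NTPDase1, 2 or 3. Inhibitor added in water or 1% DMSO. Incubated 10 min at 37 °C, stopped at 99 °C for 5 min. Diluted with 20 μM UMP as internal standard, then analysed by capillary electrophoresis. Triplicates in two experiments.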

The target in test [9] is T7, Ectonucleoside triphosphate diphosphohydrolase 2 (Homo sapiens, UniProt Q9Y5L3).
T7 sequence (Q9Y5L3 whole entry): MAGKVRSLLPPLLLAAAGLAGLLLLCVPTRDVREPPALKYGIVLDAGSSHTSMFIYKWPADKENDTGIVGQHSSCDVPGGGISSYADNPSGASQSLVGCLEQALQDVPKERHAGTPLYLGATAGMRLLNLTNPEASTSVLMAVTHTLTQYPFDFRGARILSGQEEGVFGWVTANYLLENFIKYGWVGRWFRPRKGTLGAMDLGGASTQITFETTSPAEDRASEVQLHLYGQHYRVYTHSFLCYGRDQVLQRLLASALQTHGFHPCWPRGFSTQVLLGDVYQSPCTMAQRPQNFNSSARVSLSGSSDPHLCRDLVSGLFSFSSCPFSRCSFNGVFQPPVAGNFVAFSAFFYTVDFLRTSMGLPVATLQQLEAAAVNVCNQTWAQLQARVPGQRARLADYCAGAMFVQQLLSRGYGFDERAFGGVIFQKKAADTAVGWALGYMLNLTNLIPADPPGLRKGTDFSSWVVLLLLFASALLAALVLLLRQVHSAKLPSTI
The test can be described thus: Inhibition of human NTPdase2 by capillary electrophoresis method. Put shortly: as §3

Test [10] concerns the target T8, Ectonucleoside triphosphate diphosphohydrolase 3 (Homo sapiens, UniProt O75355).
T8 sequence (O75355 whole entry): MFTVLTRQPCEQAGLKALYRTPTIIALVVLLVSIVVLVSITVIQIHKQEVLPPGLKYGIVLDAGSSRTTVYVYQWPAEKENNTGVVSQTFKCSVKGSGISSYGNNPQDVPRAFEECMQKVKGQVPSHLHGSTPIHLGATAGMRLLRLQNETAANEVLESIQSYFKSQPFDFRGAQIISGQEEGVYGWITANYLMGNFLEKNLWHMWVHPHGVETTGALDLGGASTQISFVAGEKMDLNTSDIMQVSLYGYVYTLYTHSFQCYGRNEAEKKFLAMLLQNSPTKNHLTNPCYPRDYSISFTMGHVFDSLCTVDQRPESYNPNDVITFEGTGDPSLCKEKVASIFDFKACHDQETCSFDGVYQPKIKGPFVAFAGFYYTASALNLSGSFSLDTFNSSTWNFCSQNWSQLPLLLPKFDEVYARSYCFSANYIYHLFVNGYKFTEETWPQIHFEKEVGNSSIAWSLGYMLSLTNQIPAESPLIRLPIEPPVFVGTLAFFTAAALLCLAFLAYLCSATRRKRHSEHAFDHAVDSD
The test can be described thus: Inhibition of human NTPdase3 by capillary electrophoresis method. Put shortly:
as §3

Test [11] addresses P2Y purinoceptor 2 (Homo sapiens, UniProt P41231). The test can be described thus: Antagonist activity at human P2Y2 receptor expressed in astrocytoma cells assessed as inhibition of intracellular calcium mobilization. The test is classed as functional, cell-based. An outline of the steps: as §2
Test [12] addresses P2Y purinoceptor 4 (Homo sapiens, UniProt P51582). The test can be described thus: Antagonist activity at human P2Y4 receptor expressed in astrocytoma cells assessed as inhibition of intracellular calcium mobilization. Type of test: functional, cell-based. An outline of the steps:
as §2

The nature of test [13]: Selectivity ratio of Ki for rat ecto-5'-nucleotidase to Ki for human NTPdase1.

P2Y purinoceptor 2, sequence (P41231 whole entry): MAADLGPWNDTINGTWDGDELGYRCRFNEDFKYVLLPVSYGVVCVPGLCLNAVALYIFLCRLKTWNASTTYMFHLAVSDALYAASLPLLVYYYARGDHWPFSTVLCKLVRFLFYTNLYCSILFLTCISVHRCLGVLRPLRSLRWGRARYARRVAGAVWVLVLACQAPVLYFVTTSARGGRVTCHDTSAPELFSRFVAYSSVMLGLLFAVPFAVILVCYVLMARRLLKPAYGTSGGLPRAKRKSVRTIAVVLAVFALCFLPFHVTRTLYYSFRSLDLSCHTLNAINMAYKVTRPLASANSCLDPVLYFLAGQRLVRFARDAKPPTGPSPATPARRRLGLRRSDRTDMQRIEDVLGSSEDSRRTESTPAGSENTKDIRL
P2Y purinoceptor 4, sequence (P51582 whole entry): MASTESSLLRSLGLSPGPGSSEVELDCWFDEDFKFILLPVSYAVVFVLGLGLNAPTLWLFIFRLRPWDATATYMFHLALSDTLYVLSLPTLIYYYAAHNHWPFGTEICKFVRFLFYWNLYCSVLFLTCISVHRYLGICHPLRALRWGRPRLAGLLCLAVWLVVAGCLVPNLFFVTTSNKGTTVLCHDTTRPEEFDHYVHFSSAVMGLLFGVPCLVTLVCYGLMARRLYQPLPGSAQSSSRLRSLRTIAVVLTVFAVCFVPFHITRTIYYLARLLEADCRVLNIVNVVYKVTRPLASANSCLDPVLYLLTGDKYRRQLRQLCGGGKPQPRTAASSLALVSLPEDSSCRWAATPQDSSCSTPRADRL

Take `Nc1c(S(=O)(=O)O)cc(Nc2cccc3ccccc23)c2c1C(=O)c1ccccc1C2=O`: the Ki (in general, a dissociation constant, usually derived from enzyme kinetics or from competition with a known ligand) in test [1] was 530 nM; in test [4] it was > 150 µM; in test [5] it was > 400 µM; in [6] it was 1.5 µM. The inhibition entry in test [2] and in [3] was “Active” in each case. Also, the IC50 (commonly the concentration that gives 50% inhibition) in test [7] came out at 30 µM.
As for `Nc1c(S(=O)(=O)O)cc(Nc2ccc3cc4ccccc4cc3c2)c2c1C(=O)c1ccccc1C2=O`, the inhibitory constant (Ki) in test [1] was 150 nM; in [8] it was 2.59 µM; in test [9], > 200 µM; in test [10], > 60 µM. In addition, the figures for the IC50 in [11], in test [12] and in test [7] were 10 µM, > 10 µM and > 10 µM, respectively. The Ratio Ki in [13] was 17.
With `Nc1c(S(=O)(=O)O)cc(Nc2ccccc2)c2c1C(=O)c1ccccc1C2=O` [ACID BLUE 25], the Ki in [1] amounted to 15200 nM; in test [4], 49.1 µM; in test [5] it was 35.8 µM; in test [6] it was 14.3 µM. Besides, the IC50 in test [11] was 11 µM; in test [12], 25.8 µM; in test [7], > 10 µM.
As for `Nc1c(S(=O)(=O)O)cc(Nc2ccc(O)cc2)c2c1C(=O)c1ccccc1C2=O`, the Ki is 620 nM in [1], 10.7 µM in test [8] and > 200 µM in [9]. For the same molecule, the IC50 in test [11] was 4.63 µM; in [12] it was 2.37 µM; in [7] it was 5.3 µM.
For `Nc1c(S(=O)(=O)O)cc(Nc2ccc(F)cc2C(=O)O)c2c1C(=O)c1ccccc1C2=O`, the Ki in test [1] was 260 nM; in test [8], > 40 µM; in [9] it was > 200 µM; in [10], > 60 µM. Moreover, the results for the IC50 in [11], in [12] and in [7] were 29.9 µM, > 10 µM and 10 µM, respectively. For the same molecule, the Ratio Ki in [13] was > 150.
